Shown are actives, neighbours in structure and some others; about 3% of the full set was active somewhere.
TRPC4 agonist = activators of mouse TRPC4 channel | Q9QUQ5 | HEK293 TRPC4beta/mu-opioid, Fluo4 calcium fluorescence; active compounds read high | B-score at 10 µM | 310,000 tested, 0.49% active | AID 2237;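 active = B-score above 5 SD of library B-scores, and initial fluorescence ratio not above library mean plus 5 SD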;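 note: positive B-score marks a calcium rise read as TRPC4 activation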
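system = HEK293 cells stably co-expressing mouse TRPC4beta and mu-opioid receptor | schedule = Fluo4 dye loading 45 min at room temperature, 110 s recording | measure = B-scored integrated calcium fluorescence ratio | signal = Fluo4 calcium-sensitive dye fluorescence, kinetic, 1 Hz baseline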
TRPC6 inhibitor = inhibitors of mouse TRPC6 channel; Q61143; HEK293-TRPC6, membrane potential dye, ACh-evoked depolarization; active compounds read low; B-score at 10 µM; 310,000 tested, 1.1% active; AID 2553;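 active = B-score under library mean minus 3 SD, initial fluorescence not abnormally high, positive integrated signal ratio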;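 note: B-score derived from integrated fluorescence ratio over the kinetic read; more negative B-score means stronger inhibition of depolarization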
TRPC4 PAM = TRPC4 (mouse) allosteric potentiation; 310,000 tested, 0.42% active; HEK293 TRPC4beta/mu-opioid, DAMGO EC20, Fluo-4 Ca2+ flux; active compounds read high; AID 2227; B-score at 10 µM; Q9QUQ5;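 active = B-score of calcium response area above 5 SD of library B-scores, with initial fluorescence ratio within 5 SD of library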;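 note: B-score of integrated fluorescence ratio over time as area under calcium response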
TRPC6 act = mouse TRPC6 channel activation | Q61143 | HEK293-TRPC6 membrane potential dye fluorescence; active compounds read high | B-score at 10 µM | 310,000 tested, 0.13% active | AID 2550;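 active = B-score of the integrated fluorescence ratio above library mean plus 3 SD, and starting fluorescence ratio within library mean plus 5 SD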;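 note: higher score means more depolarization so channel activation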
Kir21 block = inhibitors of mouse Kir2.1 inward-rectifier potassium channel; B-score at 10 µM; HEK293-Kir2.1, FluxOR thallium flux fluorescence; active compounds read low; 310,000 tested, 0.85% active; AID 1672; P35561;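 active = fluorescence ratio B-score at or below minus 3 SD of library scores, with starting-brightness B-score within 2 SD, cut at about -4.2 in these data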;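 note: channel flux triggered by added potassium and thallium sulfate stimulus; B-score of peak minus minimum fluorescence over baseline after thallium stimulus; more negative B-score means stronger Kir2.1 block with less thallium influx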
TRPC4 block = inhibitors of mouse TRPC4 channel; Q9QUQ5; B-score at 10 µM; AID 2247; 300,000 tested, 0.39% active; HEK293 TRPC4beta/mu-opioid, DAMGO-evoked Fluo4 calcium flux; active compounds read low;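 active = B-score over 3 SD under the library average, no early fluorescence shift, positive overall ratio signal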
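System: stable TRPC4beta/mu-opioid receptor HEK293 cells; Dosing: single-point compound dosing; Measured by: Fluo4 Ca2+ flux fluorescence; Read-out basis: per-well B score of integrated baseline-normalized Fluo4 ratio.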
Starred values were filed as active, the others as inactive.

For CCCCNc1nc(-c2ccccc2)c(C(=O)OCC)cc1C#N the results were TRPC4 agonist inactive, TRPC6 inhibitor inactive, TRPC4 PAM inactive, TRPC6 act inactive, Kir21 block 1.02 and TRPC4 block -6*.
For O=C(NC(=S)NC1C2CC3CC(C2)CC1C3)c1ccccc1 (stereo unspecified) the results were TRPC4 agonist inactive, TRPC6 inhibitor inactive, TRPC4 PAM inactive, TRPC6 act inactive, Kir21 block -0.52 and TRPC4 block inactive.
Screening Cc1cccc(OCCCCc2c(C)n[nH]c2C)c1C returned TRPC4 agonist inactive, TRPC6 inhibitor inactive, TRPC4 PAM inactive, TRPC6 act inactive, Kir21 block -0.1 and TRPC4 block -8*.
Screening N#CC1=C(N)C(C#N)(C#N)C(c2cccnc2)C2CCCC=C12 (stereo unspecified) returned TRPC4 agonist inactive, TRPC6 inhibitor inactive, TRPC4 PAM inactive, TRPC6 act inactive, Kir21 block -0.57 and TRPC4 block inactive.
`Cn1c(=O)[nH]c(NCCc2ccc(O)cc2)c([N+](=O)[O-])c1=O` gave TRPC4 agonist inactive, TRPC6 inhibitor inactive, TRPC4 PAM inactive, TRPC6 act inactive, Kir21 block 0.18 and TRPC4 block inactive.
Screening Cc1ccc(NC(=O)CNc2ccccc2CN(C)C2CCCCC2)cc1 returned TRPC4 agonist inactive, TRPC6 inhibitor inactive, TRPC4 PAM inactive, TRPC6 act inactive, Kir21 block -2.09 and TRPC4 block -6*.
Screening CCOC(=O)c1c(NC(=O)C(C)Sc2nnc(C)c(=O)[nH]2)sc2c1CCCC2 (stereo unspecified) returned TRPC4 agonist inactive, TRPC6 inhibitor inactive, TRPC4 PAM inactive, TRPC6 act inactive, Kir21 block -0.57 and TRPC4 block -6*.
CCCCCCNC(=O)CC(NS(=O)(=O)c1ccc(OC)cc1)C(C)C (stereo unspecified) was read as TRPC4 agonist inactive, TRPC6 inhibitor inactive, TRPC4 PAM inactive, TRPC6 act inactive, Kir21 block 0.61 and TRPC4 block inactive.
Screening CN(C)CCN(C(=O)c1cccc(N2C(=O)CCC2=O)c1)c1nc2ccc(Br)cc2s1 returned TRPC4 agonist inactive, TRPC6 inhibitor inactive, TRPC4 PAM inactive, TRPC6 act inactive, Kir21 block 0.99 and TRPC4 block inactive.
`COc1ccc(/C=C/CN2CCCC(C(=O)c3ccc(OC)c(F)c3)C2)cc1` (stereo unspecified) gave TRPC4 agonist 131*, TRPC6 inhibitor inactive, TRPC4 PAM inactive, TRPC6 act inactive, Kir21 block -2.68 and TRPC4 block inactive.
Screening O=C(CSc1nnnn1C1CCCCC1)Nc1ccc(F)cc1 returned TRPC4 agonist inactive, TRPC6 inhibitor inactive, TRPC4 PAM inactive, TRPC6 act inactive, Kir21 block -1.13 and TRPC4 block inactive.
`COC(=O)NCC(c1ccc2c(c1)OCO2)N1CCN(c2ccccc2)CC1` (stereo unspecified) gave TRPC4 agonist 169*, TRPC6 inhibitor inactive, TRPC4 PAM inactive, TRPC6 act inactive, Kir21 block 1.92 and TRPC4 block inactive.
Fc1ccc(Nc2ncnc3sc4c(c23)CCC4)cc1 was read as TRPC4 agonist inactive, TRPC6 inhibitor inactive, TRPC4 PAM 66*, TRPC6 act inactive, Kir21 block 1.8 and TRPC4 block inactive.
Screening CCC(C)(C)n1nnnc1CN(Cc1cccs1)Cc1cc2cc(OC)ccc2[nH]c1=O returned TRPC4 agonist inactive, TRPC6 inhibitor inactive, TRPC4 PAM 11*, TRPC6 act inactive, Kir21 block 1.09 and TRPC4 block inactive.
`CC1CCCC(NC(=S)Nc2cccc(S(=O)(=O)N(C)C)c2)C1C` (stereo unspecified) gave TRPC4 agonist inactive, TRPC6 inhibitor inactive, TRPC4 PAM inactive, TRPC6 act inactive, Kir21 block 0.62 and TRPC4 block inactive.
`CCCCN(CC)CCCNC(=S)Nc1ccc2nc(N3CCN(CC)CC3)cc(C)c2c1` gave TRPC4 agonist 71*, TRPC6 inhibitor inactive, TRPC4 PAM inactive, TRPC6 act inactive, Kir21 block -1.18 and TRPC4 block inactive.
`N=C(N)SCc1cn2ccccc2n1` gave TRPC4 agonist inactive, TRPC6 inhibitor inactive, TRPC4 PAM 16*, TRPC6 act inactive, Kir21 block -0.17 and TRPC4 block inactive.
`Cc1nn(-c2ccccc2)c(C)c1/C=N/Nc1nc2ccccc2[nH]1` gave TRPC4 agonist inactive, TRPC6 inhibitor inactive, TRPC4 PAM inactive, TRPC6 act inactive, Kir21 block -1.16 and TRPC4 block inactive.
Screening O=C(N/N=C/c1cccnc1)c1ccccc1OCc1ccc(Cl)cc1 returned TRPC4 agonist 100*, TRPC6 inhibitor inactive, TRPC4 PAM inactive, TRPC6 act inactive, Kir21 block 0.18 and TRPC4 block -6*.
`CN1/C(=C\C(=O)C[n+]2ccc3ccccc3c2)C(C)(C)c2ccccc21` gave TRPC4 agonist inactive, TRPC6 inhibitor inactive, TRPC4 PAM inactive, TRPC6 act inactive, Kir21 block -0.22 and TRPC4 block -6*.
Screening Cc1ccc(S(=O)(=O)N2CCSC2C(=O)O)cc1 (stereo unspecified) returned TRPC4 agonist inactive, TRPC6 inhibitor inactive, TRPC4 PAM inactive, TRPC6 act inactive, Kir21 block 1.9 and TRPC4 block inactive.
Cc1oc(-c2ccccc2F)nc1CS(=O)(=O)CC(=O)NCCCN1CC(C)CC(C)C1 (stereo unspecified) was read as TRPC4 agonist 57*, TRPC6 inhibitor inactive, TRPC4 PAM inactive, TRPC6 act inactive, Kir21 block -0.82 and TRPC4 block inactive.
COc1ccc(C(CCNC(C)c2ccccc2)c2ccc(F)cc2)cc1 (stereo unspecified) was read as TRPC4 agonist inactive, TRPC6 inhibitor inactive, TRPC4 PAM inactive, TRPC6 act inactive, Kir21 block -7.54* and TRPC4 block inactive.
For CCn1c(CNc2cccc(Cl)c2)nnc1SCC(=O)OC1CCCCC1 the results were TRPC4 agonist inactive, TRPC6 inhibitor inactive, TRPC4 PAM inactive, TRPC6 act inactive, Kir21 block -5.14* and TRPC4 block inactive.
CCc1nc(C)cn1S(=O)(=O)c1cc(F)ccc1OC was read as TRPC4 agonist inactive, TRPC6 inhibitor inactive, TRPC4 PAM inactive, TRPC6 act inactive, Kir21 block -10.2 and TRPC4 block inactive.
Screening Cc1cccc(CS(=O)(=O)c2nnc([C@H](Cc3ccccc3)NC(=O)OC(C)(C)C)o2)c1 returned TRPC4 agonist inactive, TRPC6 inhibitor inactive, TRPC4 PAM inactive, TRPC6 act inactive, Kir21 block -8.14* and TRPC4 block inactive.
CC(=O)N1CCc2ccc(S(=O)(=O)N3CCc4ccccc43)cc21 was read as TRPC4 agonist inactive, TRPC6 inhibitor inactive, TRPC4 PAM inactive, TRPC6 act inactive, Kir21 block 0.63 and TRPC4 block inactive.
